{"source": "ChEMBL document CHEMBL3045616", "about": "“Synthetic pyrazole derivatives as growth inhibitors of some phytopathogenic fungi” (J Agric Food Chem, 2007)", "key": {"[1]": {"tested_on": "Botrytis cinerea", "test": "Antifungal activity against logarithmic phase of Botryotinia fuckeliana ATCC 48339 assessed as growth inhibition at 100 ug/ml measured at 5 days post-drug treatment", "type": "functional", "conditions": "ATCC 48339, 120 h, read-out: GI", "method_in_brief": "(§1)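 Log-phase mycelium (from 10 mm stationary-phase disks grown on cellophane over PDA, pH 5.6, 26 ± 1 °C) moved to PDA with compound added from DMSO stock at 45 °C. Final concentrations were 10, 50 or 100 µg mL^-1, with 0.1% DMSO in test and control media. Colony diameter was read daily for 5 days, in triplicate, as % of untreated control.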"}, "[2]": {"tested_on": "Globisporangium ultimum", "test": "Antifungal activity against logarithmic phase of Pythium ultimum Trow ATCC 58812 assessed as growth inhibition measured at 5 days post-drug treatment", "type": "functional, organism-based", "conditions": "ATCC 58812, 120 h", "method_in_brief": "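Log-phase mycelium grown on cellophane over PDA (pH 5.6, 26 ± 1 °C) moved to PDA containing compound at 10, 50 and 100 µg mL^-1 final, with 0.1% DMSO in test and control media. Colony diameter was measured daily for 5 days, in triplicate, relative to untreated controls. IC50 came from curves of activity (%) versus log inhibitor concentration.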"}, "[3]": {"test": "Ratio of IC50 for photosynthetic electron transport in active intact chloroplast thylakoid membrane of Spinacea oleracea L. leaves to IC50 for Pythium ultimum ATCC 58812"}, "[4]": {"tested_on": "Botrytis cinerea", "test": "Antifungal activity against logarithmic phase of Botryotinia fuckeliana ATCC 48339 assessed as growth inhibition at 10 ug/ml measured at 5 days post-drug treatment", "type": "functional", "conditions": "ATCC 48339, 120 h, read-out: GI", "method_in_brief": "as §1"}, "[5]": {"tested_on": "Globisporangium ultimum", "test": "Antifungal activity against logarithmic phase of Pythium ultimum ATCC 58812 assessed as growth inhibition at 100 ug/ml measured at 5 days post-drug treatment", "type": "functional", "conditions": "ATCC 58812, 120 h, read-out: GI", "method_in_brief": "as §1"}, "[6]": {"tested_on": "Pyricularia grisea", "test": "microbe, parasite or virus in culture", "type": "functional", "conditions": "ATCC 64413, 120 h, read-out: GI"}, "[7]": {"test": "In vitro inhibition of basal rate of photosynthetic electron transport (Hill reaction) in active intact chloroplast thylakoid membrane of Spinacia oleracea (spinach) leaves assessed as inhibition of light-driven ferricyanide reduction at 5 uM measured at 24 degC at 30 s intervals for 10 min (reference value: 100 +/-3.1%)"}, "[8]": {"tested_on": "Globisporangium ultimum", "test": "Antifungal activity against logarithmic phase of Pythium ultimum ATCC 58812 assessed as growth inhibition at 10 ug/ml measured at 5 days post-drug treatment", "type": "functional", "conditions": "ATCC 58812, 120 h, read-out: GI", "method_in_brief": "as §1"}, "[9]": {"tested_on": "Pyricularia grisea", "test": "microbe, parasite or virus in culture", "type": "functional", "conditions": "ATCC 64413, 120 h, read-out: GI", "remark": "listed apart in the source"}, "[10]": {"tested_on": "Globisporangium ultimum", "test": "Antifungal activity against logarithmic phase of Pythium ultimum ATCC 58812 assessed as growth inhibition at 50 ug/ml measured at 5 days post-drug treatment", "type": "functional", "conditions": "ATCC 58812, 120 h, read-out: GI", "method_in_brief": "as §1"}, "[11]": {"tested_on": "Pyricularia grisea", "test": "microbe, parasite or virus in culture", "type": "functional", "conditions": "ATCC 64413, 120 h, read-out: GI", "remark": "listed apart in the source"}, "[12]": {"tested_on": "Botrytis cinerea", "test": "Antifungal activity against logarithmic phase of Botryotinia fuckeliana ATCC 48339 assessed as growth inhibition at 50 ug/ml measured at 5 days post-drug treatment", "type": "functional", "conditions": "ATCC 48339, 120 h, read-out: GI", "method_in_brief": "as §1"}}, "data": [{"smiles": "Cc1c(C(=O)O)c(C(=O)NC(C)(C)C)nn1-c1ccc(Cl)cc1", "values": [{"measurement": "inhibition of growth at 100 µg/mL", "setting": "[1]", "result": 49.9, "unit": "%"}, {"measurement": "IC50", "setting": "[2]", "result": 38, "unit": "µM"}, {"measurement": "Ratio IC50", "setting": "[3]", "result": 25}, {"measurement": "inhibition of growth at 10 µg/mL", "setting": "[4]", "result": 45.6, "unit": "%"}, {"measurement": "inhibition of growth at 100 µg/mL", "setting": "[5]", "result": 69.3, "unit": "%"}, {"measurement": "inhibition of growth at 10 µg/mL", "setting": "[6]", "result": 20.9, "unit": "%"}, {"measurement": "IC50", "setting": "[7]", "result": 950, "unit": "µM"}, {"measurement": "inhibition of growth at 10 µg/mL", "setting": "[8]", "result": 47.2, "unit": "%"}, {"measurement": "inhibition of growth at 50 µg/mL", "setting": "[9]", "result": 31.5, "unit": "%"}, {"measurement": "inhibition of growth at 50 µg/mL", "setting": "[10]", "result": 69.3, "unit": "%"}, {"measurement": "inhibition of growth at 100 µg/mL", "setting": "[11]", "result": 33.2, "unit": "%"}, {"measurement": "inhibition of growth at 50 µg/mL", "setting": "[12]", "result": 49.3, "unit": "%"}]}]}
